Legend:
[1] = target: Delta-type opioid receptor (Homo sapiens) (UniProt P41143); assay: Inhibition of delta opioid receptor (unknown origin) at 10 uM relative to control
[2] = target: 5-hydroxytryptamine receptor 6 (Homo sapiens) (UniProt P50406); assay: Inhibition of 5-HT6 receptor (unknown origin) at 10 uM relative to control
[3] = target: 5-hydroxytryptamine receptor 1D (Homo sapiens) (UniProt P28221); assay: Inhibition of 5-HT1D receptor (unknown origin) at 10 uM relative to control
[4] = target: T1, 5-hydroxytryptamine receptor 1A (Homo sapiens) (UniProt P08908); assay: Inhibition of 5-HT1A receptor (unknown origin) at 10 uM relative to control
T1 sequence (whole entry): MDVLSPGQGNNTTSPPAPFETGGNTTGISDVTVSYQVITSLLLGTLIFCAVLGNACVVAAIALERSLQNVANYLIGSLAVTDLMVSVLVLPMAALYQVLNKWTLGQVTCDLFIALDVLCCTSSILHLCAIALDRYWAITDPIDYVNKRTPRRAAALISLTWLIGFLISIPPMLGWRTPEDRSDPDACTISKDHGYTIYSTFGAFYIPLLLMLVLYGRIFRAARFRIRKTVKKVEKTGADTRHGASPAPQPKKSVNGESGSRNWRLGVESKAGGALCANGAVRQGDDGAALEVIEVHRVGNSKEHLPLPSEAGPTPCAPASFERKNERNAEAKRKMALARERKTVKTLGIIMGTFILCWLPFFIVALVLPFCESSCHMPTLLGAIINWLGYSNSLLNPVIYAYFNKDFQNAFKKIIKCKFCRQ

[5] = target: Kappa-type opioid receptor (Homo sapiens) (UniProt P41145); assay: Inhibition of kappa opioid receptor (unknown origin) at 10 uM relative to control
Chain of Kappa-type opioid receptor (Homo sapiens) (P41145 whole entry): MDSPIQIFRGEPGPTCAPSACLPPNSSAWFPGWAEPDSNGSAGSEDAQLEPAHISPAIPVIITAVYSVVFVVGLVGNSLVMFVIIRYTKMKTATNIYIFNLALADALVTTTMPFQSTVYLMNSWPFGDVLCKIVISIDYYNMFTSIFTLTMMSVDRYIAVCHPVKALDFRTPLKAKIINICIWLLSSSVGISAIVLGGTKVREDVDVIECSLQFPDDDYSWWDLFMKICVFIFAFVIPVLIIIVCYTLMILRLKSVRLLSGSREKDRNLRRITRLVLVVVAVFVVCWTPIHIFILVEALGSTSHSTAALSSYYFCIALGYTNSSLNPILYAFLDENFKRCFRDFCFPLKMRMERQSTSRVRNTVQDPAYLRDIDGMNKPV

[6] = target: T2, Alpha-2A adrenergic receptor (Homo sapiens) (UniProt P08913); assay: Inhibition of adrenergic alpha-2A receptor (unknown origin) at 10 uM relative to control
T2 sequence (whole entry): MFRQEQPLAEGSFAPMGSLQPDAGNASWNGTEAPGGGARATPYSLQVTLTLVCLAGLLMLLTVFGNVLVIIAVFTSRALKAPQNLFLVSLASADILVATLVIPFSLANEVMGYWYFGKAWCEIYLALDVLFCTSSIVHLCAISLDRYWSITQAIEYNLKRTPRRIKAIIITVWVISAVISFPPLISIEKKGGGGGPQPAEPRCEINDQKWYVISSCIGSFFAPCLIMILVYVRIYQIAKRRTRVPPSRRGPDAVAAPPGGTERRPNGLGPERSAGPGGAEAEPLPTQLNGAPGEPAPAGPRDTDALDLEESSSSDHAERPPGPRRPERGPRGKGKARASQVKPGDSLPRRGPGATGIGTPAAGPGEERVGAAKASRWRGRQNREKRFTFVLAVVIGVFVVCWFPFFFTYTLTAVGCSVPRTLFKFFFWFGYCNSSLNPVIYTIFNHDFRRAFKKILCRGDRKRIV

[7] = Toxicity in po dosed albino Sprague-Dawley rat assessed as behavioral changes measured at 0.25 to 4 hrs; assay type: organism-based; details: in vivo
How it was run: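 Male albino Sprague-Dawley rats given compound intraperitoneally or orally (NINDS ASP); neurological impairment judged from behavioral toxicity effects. Preset screening doses (e.g., 30 mg/kg); for adequately active compounds, TD50 (mg/kg, 95% confidence intervals) derived from dose–effect data at time of peak effect.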

[8] = target: Beta-2 adrenergic receptor (Homo sapiens) (UniProt P07550); assay: Inhibition of adrenergic beta-2 receptor (unknown origin) at 10 uM relative to control
Chain of Beta-2 adrenergic receptor (Homo sapiens) (P07550 whole entry, looked up): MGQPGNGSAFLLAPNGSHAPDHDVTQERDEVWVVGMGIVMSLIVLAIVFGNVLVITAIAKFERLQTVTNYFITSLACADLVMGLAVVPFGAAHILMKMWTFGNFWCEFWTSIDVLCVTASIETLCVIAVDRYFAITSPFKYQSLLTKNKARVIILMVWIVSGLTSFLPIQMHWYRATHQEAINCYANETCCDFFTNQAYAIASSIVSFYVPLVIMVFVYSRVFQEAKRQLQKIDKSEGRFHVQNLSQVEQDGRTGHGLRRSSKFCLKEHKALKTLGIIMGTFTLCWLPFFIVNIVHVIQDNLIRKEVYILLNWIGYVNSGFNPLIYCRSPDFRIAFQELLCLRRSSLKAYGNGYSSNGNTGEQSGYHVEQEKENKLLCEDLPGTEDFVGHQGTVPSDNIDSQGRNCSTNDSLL

Rattus norvegicus [9] = assay: Anticonvulsant activity in po dosed albino Sprague-Dawley rat assessed as protection against maximal electroshock-induced seizures measured at 0.25 to 4 hrs; assay type: functional
How it was run: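 Screened under the NINDS ASP in male albino Carworth Farms No. 1 mice (ip) or male albino Sprague-Dawley rats (ip or po), using MES, 6 Hz (32 mA) and subcutaneous pentylenetetrazol seizure tests. Initial qualitative tests used preset doses (e.g., 30, 50, 100 mg/kg). ED50 values with 95% confidence intervals came from dose–response data collected at the time of peak effect.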

[10] = target: D(1B) dopamine receptor (Homo sapiens) (UniProt P21918); assay: Inhibition of dopaminergic D5 receptor (unknown origin) at 10 uM relative to control
Chain of D(1B) dopamine receptor (Homo sapiens) (P21918 whole entry): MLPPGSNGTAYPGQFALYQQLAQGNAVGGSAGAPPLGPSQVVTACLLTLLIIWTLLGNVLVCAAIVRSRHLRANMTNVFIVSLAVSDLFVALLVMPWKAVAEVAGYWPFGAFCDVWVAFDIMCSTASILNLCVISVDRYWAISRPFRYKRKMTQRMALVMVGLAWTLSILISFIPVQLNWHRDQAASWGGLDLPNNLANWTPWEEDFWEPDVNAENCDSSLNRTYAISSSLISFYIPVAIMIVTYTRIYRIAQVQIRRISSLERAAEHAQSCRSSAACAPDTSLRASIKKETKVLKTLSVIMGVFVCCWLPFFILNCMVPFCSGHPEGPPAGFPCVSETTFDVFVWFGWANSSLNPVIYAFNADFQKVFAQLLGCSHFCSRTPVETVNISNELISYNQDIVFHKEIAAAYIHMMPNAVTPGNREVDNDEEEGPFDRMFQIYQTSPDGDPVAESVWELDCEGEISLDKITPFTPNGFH

[11] = target: T3, Muscarinic acetylcholine receptor M5 (Homo sapiens) (UniProt P08912); assay: Inhibition of muscarinergic M5 receptor (unknown origin) at 10 uM relative to control
T3 sequence (whole entry): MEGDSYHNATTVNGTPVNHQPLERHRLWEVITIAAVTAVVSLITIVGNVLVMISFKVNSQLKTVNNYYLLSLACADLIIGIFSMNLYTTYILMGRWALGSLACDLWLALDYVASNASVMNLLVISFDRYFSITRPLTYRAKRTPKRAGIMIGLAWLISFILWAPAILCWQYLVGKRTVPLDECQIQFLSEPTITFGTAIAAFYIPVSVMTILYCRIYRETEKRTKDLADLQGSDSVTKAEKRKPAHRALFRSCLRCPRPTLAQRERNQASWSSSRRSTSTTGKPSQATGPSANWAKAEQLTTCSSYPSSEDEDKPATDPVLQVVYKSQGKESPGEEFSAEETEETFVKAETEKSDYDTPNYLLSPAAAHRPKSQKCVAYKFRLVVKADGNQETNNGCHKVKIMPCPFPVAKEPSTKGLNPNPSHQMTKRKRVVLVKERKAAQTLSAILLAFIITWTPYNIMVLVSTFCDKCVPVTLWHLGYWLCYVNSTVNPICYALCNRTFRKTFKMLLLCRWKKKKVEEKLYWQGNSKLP

[12] = target: Mu-type opioid receptor (Homo sapiens) (UniProt P35372); assay: Inhibition of mu opioid receptor (unknown origin) at 10 uM relative to control
Chain of Mu-type opioid receptor (Homo sapiens) (P35372 whole entry): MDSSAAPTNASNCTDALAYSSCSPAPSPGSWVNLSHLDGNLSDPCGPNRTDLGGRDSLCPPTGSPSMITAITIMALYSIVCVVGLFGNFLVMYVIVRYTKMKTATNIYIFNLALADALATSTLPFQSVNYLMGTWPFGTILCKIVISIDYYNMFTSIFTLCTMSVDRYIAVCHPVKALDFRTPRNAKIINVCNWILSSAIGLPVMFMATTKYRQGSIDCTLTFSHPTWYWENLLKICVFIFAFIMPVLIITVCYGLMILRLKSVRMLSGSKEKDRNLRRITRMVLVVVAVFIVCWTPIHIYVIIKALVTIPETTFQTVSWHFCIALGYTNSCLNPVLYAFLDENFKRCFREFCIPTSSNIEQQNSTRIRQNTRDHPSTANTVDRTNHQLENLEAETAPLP

Rattus norvegicus [13] = organism: Rattus norvegicus; assay: Inhibition of BZP receptor in rat brain at 10 uM relative to control; assay type: tissue-based
[14] = target: D(3) dopamine receptor (Homo sapiens) (UniProt P35462); assay: Inhibition of dopaminergic D3 receptor (unknown origin) at 10 uM relative to control
Chain of D(3) dopamine receptor (Homo sapiens) (P35462 whole entry): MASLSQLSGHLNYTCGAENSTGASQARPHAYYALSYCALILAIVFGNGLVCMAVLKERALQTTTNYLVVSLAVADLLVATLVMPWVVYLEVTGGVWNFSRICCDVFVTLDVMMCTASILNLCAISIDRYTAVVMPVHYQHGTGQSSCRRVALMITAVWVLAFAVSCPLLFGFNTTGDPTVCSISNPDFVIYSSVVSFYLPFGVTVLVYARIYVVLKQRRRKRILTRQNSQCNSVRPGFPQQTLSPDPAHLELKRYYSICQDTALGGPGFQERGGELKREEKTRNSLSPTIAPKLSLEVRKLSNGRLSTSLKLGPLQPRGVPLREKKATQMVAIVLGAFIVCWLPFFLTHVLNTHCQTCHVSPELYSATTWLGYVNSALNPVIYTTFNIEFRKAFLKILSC

[15] = target: Histamine H3 receptor (Homo sapiens) (UniProt Q9Y5N1); assay: Inhibition of histamine H3 receptor (unknown origin) at 10 uM relative to control
Chain of Histamine H3 receptor (Homo sapiens) (Q9Y5N1 whole entry): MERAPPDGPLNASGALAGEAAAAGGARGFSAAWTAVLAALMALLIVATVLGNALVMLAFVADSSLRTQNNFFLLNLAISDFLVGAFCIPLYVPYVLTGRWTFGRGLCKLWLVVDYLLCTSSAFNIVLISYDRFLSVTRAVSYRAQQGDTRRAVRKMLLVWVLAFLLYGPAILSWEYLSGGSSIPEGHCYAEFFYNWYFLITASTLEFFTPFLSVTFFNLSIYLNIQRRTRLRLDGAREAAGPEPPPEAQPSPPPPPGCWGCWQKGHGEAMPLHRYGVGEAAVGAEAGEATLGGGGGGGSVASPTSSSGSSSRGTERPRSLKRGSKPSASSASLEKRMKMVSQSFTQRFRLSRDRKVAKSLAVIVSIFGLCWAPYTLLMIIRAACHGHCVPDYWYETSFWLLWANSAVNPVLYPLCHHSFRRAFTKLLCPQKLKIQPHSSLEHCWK

Chain of 5-hydroxytryptamine receptor 1D (Homo sapiens) (P28221 whole entry): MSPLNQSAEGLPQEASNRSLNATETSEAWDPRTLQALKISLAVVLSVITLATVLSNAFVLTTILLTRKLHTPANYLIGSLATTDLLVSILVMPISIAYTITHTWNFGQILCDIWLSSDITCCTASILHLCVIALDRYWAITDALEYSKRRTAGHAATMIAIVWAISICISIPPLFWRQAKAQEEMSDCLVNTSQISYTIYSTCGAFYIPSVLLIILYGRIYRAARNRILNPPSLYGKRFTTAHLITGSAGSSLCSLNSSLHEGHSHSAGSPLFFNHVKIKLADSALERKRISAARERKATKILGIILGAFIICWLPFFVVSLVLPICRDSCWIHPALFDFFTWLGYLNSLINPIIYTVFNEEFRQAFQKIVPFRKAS
Chain of Delta-type opioid receptor (Homo sapiens) (P41143 whole entry): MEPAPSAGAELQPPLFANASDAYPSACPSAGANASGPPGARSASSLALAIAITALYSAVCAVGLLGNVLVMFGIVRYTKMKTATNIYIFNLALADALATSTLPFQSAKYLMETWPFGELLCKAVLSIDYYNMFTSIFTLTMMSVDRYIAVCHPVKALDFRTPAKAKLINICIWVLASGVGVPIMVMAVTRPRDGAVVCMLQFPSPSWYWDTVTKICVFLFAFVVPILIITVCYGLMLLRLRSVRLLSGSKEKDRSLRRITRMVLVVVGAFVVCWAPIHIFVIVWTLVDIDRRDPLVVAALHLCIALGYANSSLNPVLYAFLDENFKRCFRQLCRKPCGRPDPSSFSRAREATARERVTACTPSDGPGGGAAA
Chain of 5-hydroxytryptamine receptor 6 (Homo sapiens) (P50406 whole entry): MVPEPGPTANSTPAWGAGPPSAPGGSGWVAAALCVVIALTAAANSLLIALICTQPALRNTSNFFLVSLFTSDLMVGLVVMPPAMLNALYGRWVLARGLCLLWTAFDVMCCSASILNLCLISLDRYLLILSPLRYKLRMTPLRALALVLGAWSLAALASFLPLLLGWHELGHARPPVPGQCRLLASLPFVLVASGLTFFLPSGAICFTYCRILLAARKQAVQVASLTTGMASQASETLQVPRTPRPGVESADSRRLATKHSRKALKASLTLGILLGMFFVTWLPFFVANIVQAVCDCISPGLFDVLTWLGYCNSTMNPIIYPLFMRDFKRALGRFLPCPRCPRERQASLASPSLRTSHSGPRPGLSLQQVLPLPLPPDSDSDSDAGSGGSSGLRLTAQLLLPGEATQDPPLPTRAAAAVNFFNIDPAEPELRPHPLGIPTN

inhibition [1]	inhibition [2]	inhibition [3]	inhibition [4]	inhibition [5]	inhibition [6]	inhibition [8]	inhibition [10]	inhibition [11]	inhibition [12]	inhibition (Rattus norvegicus [13])	inhibition [14]	inhibition [15]	SMILES	TD50 [7]	ED50 (Rattus norvegicus [9])
0.9%	34.3%	12.3%	50%	9.8%	47%	-8.1%	0.4%	0.8%	2.8%	19.8%	33.5%	21.7%	Cl.NCc1ccc(OCc2cccc(OC(F)(F)F)c2)cc1	> 30 mg/kg	> 30 mg/kg
18%	44.8%	–	50.1%	1.3%	57.2%	9.2%	-0.5%	–	-8.6%	25.8%	14%	-2.8%	Cl.NCc1ccc(OCc2cccc(F)c2)cc1	> 30 mg/kg	> 30 mg/kg
13%	50.5%	1.6%	3.7%	16.6%	65.9%	17.1%	6.4%	13.6%	-2.3%	6.5%	22.6%	35.3%	Cl.NCc1ccc(OCc2ccc(Cl)cc2)cc1	> 30 mg/kg	> 30 mg/kg
21%	8.9%	4.9%	22.3%	2.6%	48.2%	9.1%	3.5%	1.7%	-5.6%	0.3%	13.3%	21.1%	Cl.NCc1ccc(OCc2ccc(OC(F)(F)F)cc2)cc1	> 30 mg/kg	> 30 mg/kg
17%	18.1%	12.7%	36%	14.2%	55.4%	2.2%	1%	6.4%	-5.5%	8.9%	16.7%	35%	Cl.NCc1ccc(OCc2ccc(F)cc2)cc1	> 30 mg/kg	> 30 mg/kg
23%	22%	0.5%	10.1%	6.6%	59.2%	5%	3.9%	0.4%	-4.8%	5.9%	33.9%	11.8%	Cl.NCc1ccc(OCc2ccccc2OC(F)(F)F)cc1	> 30 mg/kg	–
22%	26.9%	-3.3%	16%	6%	47.3%	11.8%	1.9%	-2.7%	-5.8%	12.7%	14.3%	11.2%	Cl.NCc1ccc(OCc2ccccc2)cc1	> 30 mg/kg	> 30 mg/kg
17%	21.3%	–	32.3%	3.6%	39%	17.4%	2.3%	-8.5%	–	-1.5%	24.1%	-0.4%	Cl.NCc1ccc(OCc2ccccc2F)cc1	> 30 mg/kg	> 30 mg/kg
17%	52.4%	-0.7%	7.5%	13.9%	74%	-5.7%	-1.6%	17.7%	-2.2%	-4.4%	38.1%	19.3%	Cl.NCc1ccc(OCc2cccc(Cl)c2)cc1	> 30 mg/kg	> 30 mg/kg

Reference: ChEMBL document CHEMBL3091364, “Benzyloxybenzylammonium chlorides: Simple amine salts that display anticonvulsant activity” (Bioorg Med Chem, 2013)
